Assay [1] relates to Canis familiaris. Kind of assay: Diuretic activity was measured after oral administration in conscious water loaded dogs at 20 mg/kg after 1 hr. Format: functional, Canis lupus familiaris, Urine. In short, it runs like this: (§1)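 Male mongrel dogs (20–25 kg) were given 20 mL/kg tap water by gavage about 15 h before drug, with water ad libitum overnight. On the test day they received 4 mL/kg tap water hourly for 7 h, and the bladder was emptied at each interval. Drug was gavaged in the 4 mL/kg water load after the third urine sample, with Tween 80 added when it was poorly soluble. Urinary Na+ was measured by flame photometry as the mean excretory rate (μequiv/kg) per interval per animal. Each dog was its own control, using the hour before dosing.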

The test system of assay [2] is Mus musculus. Description: The diuretic activity was measured after oral administration in saline loaded mice at 64 mg/kg after 5 hr. Type of assay: functional, Urine. The essentials: (§2)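 Mice were dosed orally with drug in 1% saline at 10 mL/kg, at 4 or 64 mg/kg, alongside a vehicle control. There were 10 mice per group, housed 5 per metabolic cage. Pooled urine was analysed for sodium by flame photometry and expressed as mean mequiv/kg/5 h.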

Assay [3] has as its system Mus musculus. Description: The diuretic activity was measured after oral administration in saline loaded mice at 4 mg/kg after 5 hr. Type of assay: functional, Urine. In short, it runs like this:
as §2

In assay [4] the test system is Canis familiaris. Kind of assay: The diuretic activity of compound was measured after oral administration in conscious water loaded dogs at 5 mg/kg after 4 hr; Micro equiv of Na+/kg. Format: functional, Canis lupus familiaris, Urine. The essentials: as §1
The subject of assay [5] is Canis familiaris. Kind of assay: The diuretic activity of compound was measured after oral administration in conscious water loaded dogs at 5 mg/kg after 2 hr; Micro equiv of Na+/kg. Format: functional, Canis lupus familiaris, Urine. In short, it runs like this:
as §1

The test system of assay [6] is Canis familiaris. Kind of assay: The diuretic activity of compound was measured after oral administration in conscious water loaded dogs at 5 mg/kg after 3 hr; Micro equiv of Na+/kg. Type of assay: functional, Canis lupus familiaris, Urine. The essentials:
as §1

Assay [7] concerns Canis familiaris. Description: The diuretic activity of compound was measured after oral administration in conscious water loaded dogs at 5 mg/kg after 1 hr; Micro equiv of Na+/kg. Format: functional, Canis lupus familiaris, Urine. In short, it runs like this: as §1
For assay [8], the system named is Canis familiaris. Kind of assay: The diuretic activity of compound was measured after oral administration in conscious water loaded dogs at 5 mg/kg after 5h; Micro equiv of Na+/kg. Format: functional, Canis lupus familiaris, Urine. In short, it runs like this: as §1
For assay [9], the system named is Canis familiaris. Kind of assay: The diuretic activity of compound was measured after oral administration in conscious water loaded dogs at 5 mg/kg after 7h; Micro equiv of Na+/kg. Format: functional, Canis lupus familiaris, Urine. In short, it runs like this:
as §1

As for `Cc1cccc(-c2noc3c(Cl)c(OCC(=O)O)ccc23)c1C`, the Oral diuretic activity in the assay with Canis familiaris [1] is 219.9 u equiv of [Na+] kg-1 hr-1; in the assay with Mus musculus [2], 0.02 m equiv [Na+] 5hr-1kg-1.
Take `Cc1ccc(-c2noc3c(Cl)c(OCC(=O)O)ccc23)o1`: the values for the Oral diuretic activity with Mus musculus [3], with Canis familiaris [1] and in the assay with Mus musculus [2] were 0.3 m equiv [Na+] 5hr-1kg-1, 37.4 u equiv of [Na+] kg-1 hr-1 and 1.5 m equiv [Na+] 5hr-1kg-1, respectively.
In the case of `O=C(O)COc1ccc2c(-c3ccc(O)cc3F)noc2c1Cl`, the Oral diuretic activity with Mus musculus [3] is 0.5 m equiv [Na+] 5hr-1kg-1; with Canis familiaris [1], 43.5 u equiv of [Na+] kg-1 hr-1; in the assay with Mus musculus [2], 0.6 m equiv [Na+] 5hr-1kg-1.
`O=C(O)COc1ccc2c(-c3ccc(Cl)c(Cl)c3)noc2c1Cl`: the Oral diuretic activity in the assay with Mus musculus [3] is 0.6 m equiv [Na+] 5hr-1kg-1; with Canis familiaris [1], 101.6 u equiv of [Na+] kg-1 hr-1; in the assay with Mus musculus [2], 0.1 m equiv [Na+] 5hr-1kg-1.
With `O=C(O)COc1ccc2c(-c3ccc(Cl)cc3)noc2c1Cl`, the Oral diuretic activity in the assay on Mus musculus [3] was 0.5 m equiv [Na+] 5hr-1kg-1; in the assay on Canis familiaris [1], 41.2 u equiv of [Na+] kg-1 hr-1; with Mus musculus [2], 0.5 m equiv [Na+] 5hr-1kg-1.
As to `O=C(O)COc1c(Cl)cc2c(-c3ccccc3F)noc2c1Cl`, the results for the Oral diuretic activity in the assay on Canis familiaris [1] and in the assay with Mus musculus [2] were 85.7 u equiv of [Na+] kg-1 hr-1 and 0.41 m equiv [Na+] 5hr-1kg-1, respectively.
The like results for `CCOC(=O)COc1ccc2c(-c3ccccc3F)noc2c1Cl` were, in that order, 39.1 u equiv of [Na+] kg-1 hr-1 and 1.48 m equiv [Na+] 5hr-1kg-1.
`O=C(O)COc1ccc2c(-c3cccs3)noc2c1Cl`: the Oral diuretic activity in the assay on Mus musculus [3] was 0.4 m equiv [Na+] 5hr-1kg-1; in the assay with Canis familiaris [1], 77.5 u equiv of [Na+] kg-1 hr-1; in the assay on Mus musculus [2], 1 m equiv [Na+] 5hr-1kg-1.
In the same order, the values of `O=C(O)COc1cc(Cl)c2c(-c3ccccc3F)noc2c1` are 1.59 m equiv [Na+] 5hr-1kg-1, 82.1 u equiv of [Na+] kg-1 hr-1 and 1.16 m equiv [Na+] 5hr-1kg-1.
On to `O=C(O)COc1ccc2c(-c3ccc4ccccc4c3)noc2c1Cl`, for which the Oral diuretic activity is 1.2 m equiv [Na+] 5hr-1kg-1 in the assay on Mus musculus [3], 53.3 u equiv of [Na+] kg-1 hr-1 with Canis familiaris [1] and 1.1 m equiv [Na+] 5hr-1kg-1 in the assay on Mus musculus [2].
The like results for `Cc1ccccc1-c1noc2c(Cl)c(OCC(=O)O)ccc12` were, in that order, 0.02 m equiv [Na+] 5hr-1kg-1, 66.9 u equiv of [Na+] kg-1 hr-1 and 1.76 m equiv [Na+] 5hr-1kg-1.
For `O=C(O)COc1ccc2c(-c3ccccc3F)noc2c1`, the Oral diuretic activity with Canis familiaris [1] was 33.6 u equiv of [Na+] kg-1 hr-1; in the assay with Mus musculus [2], 2.89 m equiv [Na+] 5hr-1kg-1.
As to `O=C(O)COc1ccc(-c2noc3ccccc23)c(Cl)c1Cl`, the results for the Oral diuretic activity in the assay on Mus musculus [3], in the assay with Canis familiaris [1] and in the assay with Mus musculus [2] were 0.33 m equiv [Na+] 5hr-1kg-1, 81.6 u equiv of [Na+] kg-1 hr-1 and 1.49 m equiv [Na+] 5hr-1kg-1, respectively.
Take `O=C(O)CSc1ccc2c(-c3ccccc3F)noc2c1Cl`: the Oral diuretic activity was 1.37 m equiv [Na+] 5hr-1kg-1 in the assay with Mus musculus [3], 328.4 u equiv of [Na+] kg-1 hr-1 with Canis familiaris [1] and 4.67 m equiv [Na+] 5hr-1kg-1 in the assay with Mus musculus [2].
As to `O=C(O)COc1cc2onc(-c3ccccc3F)c2cc1Cl`, the Oral diuretic activity was 0.6 m equiv [Na+] 5hr-1kg-1 in the assay with Mus musculus [3], 49.8 u equiv of [Na+] kg-1 hr-1 in the assay on Canis familiaris [1] and 0.2 m equiv [Na+] 5hr-1kg-1 with Mus musculus [2].
Turning to `O=C(O)COc1ccc2c(-c3ccccn3)noc2c1Cl`, the Oral diuretic activity was 0.5 m equiv [Na+] 5hr-1kg-1 with Mus musculus [3], 61.2 u equiv of [Na+] kg-1 hr-1 in the assay with Canis familiaris [1] and 1 m equiv [Na+] 5hr-1kg-1 in the assay on Mus musculus [2].
For `O=C(O)COc1ccc2c(-c3ccccc3F)noc2c1I`, the figures for the Oral diuretic activity with Mus musculus [3], in the assay with Canis familiaris [1] and with Mus musculus [2] were 0.07 m equiv [Na+] 5hr-1kg-1, 617.3 u equiv of [Na+] kg-1 hr-1 and 3.41 m equiv [Na+] 5hr-1kg-1, respectively.
On to `O=C(O)COc1ccc2c(-c3ccc(F)cc3)noc2c1Cl`, for which the figures for the Oral diuretic activity in the assay on Mus musculus [3], in the assay on Canis familiaris [1] and in the assay with Mus musculus [2] were 0.4 m equiv [Na+] 5hr-1kg-1, 178.7 u equiv of [Na+] kg-1 hr-1 and 0.4 m equiv [Na+] 5hr-1kg-1, respectively.
With `O=C(O)COc1ccc2c(-c3ccc(Cl)cc3F)noc2c1Cl`, the results for the Oral diuretic activity with Mus musculus [3], with Canis familiaris [1] and in the assay on Mus musculus [2] were 1.8 m equiv [Na+] 5hr-1kg-1, 156.2 u equiv of [Na+] kg-1 hr-1 and 1.4 m equiv [Na+] 5hr-1kg-1, respectively.
Consider `O=C(O)COc1cc2onc(-c3ccccc3F)c2cc1Br`, for which the figures for the Oral diuretic activity with Mus musculus [3] and in the assay on Mus musculus [2] were 0.47 m equiv [Na+] 5hr-1kg-1 and 0.28 m equiv [Na+] 5hr-1kg-1, respectively.
Take `O=C(O)COc1ccc2c(-c3cccc(F)c3F)noc2c1Cl`: the Oral diuretic activity with Canis familiaris [1] was 80 u equiv of [Na+] kg-1 hr-1; with Mus musculus [2] it was 5.8 m equiv [Na+] 5hr-1kg-1.
As to `O=C(O)COc1ccc2c(-c3ccco3)noc2c1Cl`, the Oral diuretic activity was 199 u equiv of [Na+] kg-1 hr-1 with Canis familiaris [1] and 0.6 m equiv [Na+] 5hr-1kg-1 in the assay on Mus musculus [2].
Turning to `O=C(O)COc1ccc2c(-c3ccccc3Cl)noc2c1Cl`, the Oral diuretic activity in the assay with Mus musculus [3] is 0.6 m equiv [Na+] 5hr-1kg-1; in the assay with Canis familiaris [1], 48.2 u equiv of [Na+] kg-1 hr-1; with Mus musculus [2], 9.1 m equiv [Na+] 5hr-1kg-1.
As for `O=C(O)COc1ccc2c(-c3ccoc3)noc2c1Cl`, the Oral diuretic activity in the assay with Mus musculus [3] was 0.6 m equiv [Na+] 5hr-1kg-1; with Canis familiaris [1] it was 293 u equiv of [Na+] kg-1 hr-1; in the assay on Mus musculus [2], 2.1 m equiv [Na+] 5hr-1kg-1.
For the compound `O=C(O)COc1ccc2c(-c3cc(F)ccc3F)noc2c1Cl`, the Oral diuretic activity is 2.2 m equiv [Na+] 5hr-1kg-1 with Mus musculus [3], 926.2 u equiv of [Na+] kg-1 hr-1 in the assay on Canis familiaris [1] and 8.3 m equiv [Na+] 5hr-1kg-1 in the assay on Mus musculus [2].
The like results for `Cc1ccc(-c2noc3c(Cl)c(OCC(=O)O)ccc23)cc1` were, in that order, 0.8 m equiv [Na+] 5hr-1kg-1, 29.3 u equiv of [Na+] kg-1 hr-1 and 0.6 m equiv [Na+] 5hr-1kg-1.
Regarding `Cc1ccc(-c2noc3c(Cl)c(OCC(=O)O)ccc23)s1`, the Oral diuretic activity was 122.4 u equiv of [Na+] kg-1 hr-1 in the assay on Canis familiaris [1] and 0.5 m equiv [Na+] 5hr-1kg-1 in the assay with Mus musculus [2].
With `O=C(O)COc1ccc2c(-c3ccc(F)cc3F)noc2c1Cl`, the results for the Oral diuretic activity in the assay with Mus musculus [3], with Canis familiaris [1] and in the assay with Mus musculus [2] were 0.7 m equiv [Na+] 5hr-1kg-1, 41.7 u equiv of [Na+] kg-1 hr-1 and 0.9 m equiv [Na+] 5hr-1kg-1, respectively.
In the case of `O=C(O)COc1ccc2c(-c3cccc(F)c3)noc2c1Cl`, the Oral diuretic activity with Mus musculus [3] is 0.75 m equiv [Na+] 5hr-1kg-1; in the assay on Canis familiaris [1] it was 50.6 u equiv of [Na+] kg-1 hr-1; in the assay on Mus musculus [2], 0.81 m equiv [Na+] 5hr-1kg-1.
Turning to `Cc1ccsc1-c1noc2c(Cl)c(OCC(=O)O)ccc12`, the Oral diuretic activity in the assay with Canis familiaris [1] is 97.7 u equiv of [Na+] kg-1 hr-1; with Mus musculus [2], 0.7 m equiv [Na+] 5hr-1kg-1.
Turning to `O=C(O)COc1c(Cl)c(Cl)c2c(-c3ccccc3F)noc2c1Cl`, the Oral diuretic activity in the assay with Mus musculus [3] is 0.53 m equiv [Na+] 5hr-1kg-1; in the assay with Canis familiaris [1], 109 u equiv of [Na+] kg-1 hr-1; in the assay with Mus musculus [2], 1.65 m equiv [Na+] 5hr-1kg-1.
In the case of `O=C(O)COc1ccc2c(-c3ccccc3)noc2c1Cl`, the values for the Oral diuretic activity in the assay with Mus musculus [3], with Canis familiaris [1] and in the assay with Mus musculus [2] were 0.8 m equiv [Na+] 5hr-1kg-1, 47.5 u equiv of [Na+] kg-1 hr-1 and 1.7 m equiv [Na+] 5hr-1kg-1, respectively.
Turning to `O=C(O)COc1ccc2c(-c3ccccc3F)noc2c1Br` [BROCRINAT], the Oral diuretic activity was 869 u equiv of [Na+] kg-1 in the assay on Canis familiaris [4]; 1.02 m equiv [Na+] 5hr-1kg-1 in the assay on Mus musculus [3]; 1970.7 u equiv of [Na+] kg-1 hr-1 with Canis familiaris [1]; 1083 u equiv of [Na+] kg-1 in the assay on Canis familiaris [5]; 1182.6 u equiv of [Na+] kg-1 in the assay with Canis familiaris [6]; 106.8 u equiv of [Na+] kg-1 in the assay with Canis familiaris [7]. Moreover, the figures for the Oral diuretic activity in the assay on Mus musculus [2] and with Canis familiaris [8] were 11.53 m equiv [Na+] 5hr-1kg-1 and 503.3 u equiv of [Na+] kg-1, respectively.
As for `O=C(O)COc1ccc(C(=O)c2cccs2)c(Cl)c1Cl` [TICRYNAFEN], the Oral diuretic activity in the assay with Canis familiaris [4] was 77.4 u equiv of [Na+] kg-1; in the assay with Mus musculus [3], 1.11 m equiv [Na+] 5hr-1kg-1; in the assay on Canis familiaris [1], 302.3 u equiv of [Na+] kg-1 hr-1; in the assay on Canis familiaris [7], 127.5 u equiv of [Na+] kg-1; with Mus musculus [2] it was 3.31 m equiv [Na+] 5hr-1kg-1; in the assay on Canis familiaris [8], 36.5 u equiv of [Na+] kg-1. Further, the Oral diuretic activity with Canis familiaris [9] was 21.2 u equiv of [Na+] kg-1.

(Values after ChEMBL document CHEMBL1121929, “[(3-aryl-1,2-benzisoxazol-6-yl)oxy]acetic acids. A new diuretic series” (1982).)
